Measurements of several laboratories.
Each line is one published result; the experiments were not run side by side.
Medium: plasma
Route: intravenous

`COc1ccc2c(Cc3ccccc3F)c3n(c(=O)c2c1OC)CCc1cc2c(cc1-3)OCO2` has a Vd of 0.32 L/kg (rat; 5 mg/kg).
`CN1CCC(COc2cnc(-c3cccc(Cn4nc(-c5cccc(C#N)c5)ccc4=O)c3)nc2)CC1` has a Vd of 19 L/kg (male Sprague-Dawley rat; 1 mg/kg).
With `CCNC(=O)c1nc(-c2ccc3[nH]c(-c4nc(C)no4)cc3c2)c(C)[nH]1` the Vd was 1.3 L/kg (Sprague-Dawley rat; 1 mg/kg).
`COc1cc(F)ccc1-c1ncnc(Nc2cccc(CS(N)(=O)=O)c2)n1` has a Vd of 1.4 L/kg (male Wistar rat).
`C[C@]12CC[C@H](n3ccnc3)CC1=CC[C@@H]1[C@@H]2CC[C@]2(C)C(n3cnc4ccccc43)=CC[C@@H]12` has a Vd of roughly 6 L/kg (Sprague-Dawley rat; 1 mg/kg).
`Cc1nc(Nc2ncc(C(=O)Nc3c(C)cccc3Cl)s2)cc(N2CCN(CCO)CC2)n1` gave a Vd of 4.6 L (female Sprague-Dawley rat; 5 mg/kg).
For `O=C(Nc1cc(F)c(F)c(F)c1)c1ccc(F)c(S(=O)(=O)NCc2cccc(B(O)O)c2)c1`, the Vd was 11 L/kg (male Sprague-Dawley rat; 2 mg/kg).
With `CCCC[C@@H]1NC(=O)[C@H](Cc2ccc(O)cc2)NC(=O)[C@@H]2CCCN2C(=O)[C@H](CC(=O)O)NC(=O)[C@H](C)NC(=O)[C@H](Cc2ccccc2)NC(=O)[C@@H]2CSCCC(=O)N3CN(CN(C3)C(=O)CCSC[C@@H](C(=O)N[C@@H](C)C(N)=O)NC1=O)C(=O)CCSC[C@H](NC(C)=O)C(=O)N[C@@H](CC(C)(C)C)C(=O)N1CCC[C@H]1C(=O)N[C@@H](CCC(=O)O)C(=O)N[C@H](CCCCNC(=O)CCc1cn(CCOCCOCCOCCOCCOCCOCCOCCOCCOCCOCCNC(=O)c3cc(C(=O)NCCOCCOCCOCCOCCOCCOCCOCCOCCOCCOCCn4cc(CCC(=O)NCCCC[C@H]5NC(=O)[C@H](CCC(=O)O)NC(=O)[C@@H]6CCCN6C(=O)[C@H](CC(C)(C)C)NC(=O)[C@@H](NC(C)=O)CSCCC(=O)N6CN7CN(C6)C(=O)CCSC[C@H](NC(=O)[C@H](Cc6ccc(O)cc6)NC(=O)[C@@H]6CCCN6C5=O)C(=O)N[C@@H](Cc5ccccc5)C(=O)N[C@@H](C)C(=O)N[C@@H](CC(=O)O)C(=O)N5CCC[C@H]5C(=O)N[C@@H](Cc5ccc(O)cc5)C(=O)N[C@@H](CCCC)C(=O)N[C@H](C(=O)N[C@@H](C)C(N)=O)CSCCC7=O)nn4)cc(C(=O)NCCOCCOCCOCCOCCOCCOCCOCCOCCOCCOCCn4cc(CCC(=O)N[C@H]5CSCCC(=O)N6CN7CN(C6)C(=O)CCSC[C@H](NC(=O)[C@@H](CC(=O)O)NC(=O)[C@H](Cc6cccc8ccccc68)NC(=O)[C@@H]6CCCN6C5=O)C(=O)N[C@@H](CCSC)C(=O)N[C@@H](CCCCNC(=N)N)C(=O)N[C@@H](CC(=O)O)C(=O)N[C@@H](Cc5c[nH]c6ccccc56)C(=O)N[C@@H](CO)C(=O)N[C@@H]([C@@H](C)O)C(=O)N5CCC[C@H]5C(=O)N5C[C@H](O)C[C@H]5C(=O)N[C@@H](Cc5c[nH]c6ccccc56)C(=O)N[C@H](C(N)=O)CSCCC7=O)nn4)c3)nn1)C(=O)N1CCC[C@H]1C(=O)N[C@@H](Cc1ccc(O)cc1)C(=O)N2` the Vd was 1 L/kg (rat; 2 mg/kg).
With `CCCCCCCCCCCCCCCc1ccc(CP(=O)(O)O)cc1` the Vd was 3.9 L/kg (male Sprague-Dawley rat; 5.8 mg/kg).
`CCc1cc(OC)c2nccc(N3CCc4c(cc(Cn5ccnc5)cc4-c4cn(C)nc4C(F)(F)F)C3=O)c2c1` gave a Vd of 3.1 L/kg (male Sprague-Dawley rat; 3 mg/kg).
With `CCCC[C@@H]1NC(=O)[C@H](Cc2ccc(O)cc2)NC(=O)[C@@H]2CCCN2C(=O)[C@H](CC(=O)O)NC(=O)[C@H](C)NC(=O)[C@H](Cc2ccccc2)NC(=O)[C@@H]2CSCCC(=O)N3CN(CN(C3)C(=O)CCSC[C@@H](C(=O)N[C@@H](C)C(N)=O)NC1=O)C(=O)CCSC[C@H](NC(C)=O)C(=O)N[C@@H](CC(C)(C)C)C(=O)N1CCC[C@H]1C(=O)N[C@@H](CCC(=O)O)C(=O)N[C@H](CCCCNC(=O)CCc1cn(CCOCCOCCOCCOCCOCCOCCOCCOCCOCCOCCNC(=O)CCOCCN(CCOCCC(=O)NCCOCCOCCOCCOCCOCCOCCOCCOCCOCCOCCn3cc(CCC(=O)NCCCC[C@H]4NC(=O)[C@H](CCC(=O)O)NC(=O)[C@@H]5CCCN5C(=O)[C@H](CC(C)(C)C)NC(=O)[C@@H](NC(C)=O)CSCCC(=O)N5CN6CN(C5)C(=O)CCSC[C@H](NC(=O)[C@H](Cc5ccc(O)cc5)NC(=O)[C@@H]5CCCN5C4=O)C(=O)N[C@@H](Cc4ccccc4)C(=O)N[C@@H](C)C(=O)N[C@@H](CC(=O)O)C(=O)N4CCC[C@H]4C(=O)N[C@@H](Cc4ccc(O)cc4)C(=O)N[C@@H](CCCC)C(=O)N[C@H](C(=O)N[C@@H](C)C(N)=O)CSCCC6=O)nn3)CCOCCC(=O)NCCOCCOCCOCCOCCOCCOCCOCCOCCOCCOCCn3cc(CCC(=O)N[C@H]4CSCCC(=O)N5CN6CN(C5)C(=O)CCSC[C@H](NC(=O)[C@@H](CC(=O)O)NC(=O)[C@H](Cc5cccc7ccccc57)NC(=O)[C@@H]5CCCN5C4=O)C(=O)N[C@@H](CCSC)C(=O)N[C@@H](CCCCNC(=N)N)C(=O)N[C@@H](CC(=O)O)C(=O)N[C@@H](Cc4c[nH]c5ccccc45)C(=O)N[C@@H](CO)C(=O)N[C@@H]([C@@H](C)O)C(=O)N4CCC[C@H]4C(=O)N4C[C@H](O)C[C@H]4C(=O)N[C@@H](Cc4c[nH]c5ccccc45)C(=O)N[C@H](C(N)=O)CSCCC6=O)nn3)nn1)C(=O)N1CCC[C@H]1C(=O)N[C@@H](Cc1ccc(O)cc1)C(=O)N2` the Vd was 0.44 L/kg (rat; 2 mg/kg).
For `Oc1cc(O)cc(-c2cc3ccc(O)cc3o2)c1`, the Vd was 0.393 L/kg (male rat; 5 mg/kg).
